Source: ChEMBL document CHEMBL4261600 (Eur J Med Chem, 2018)

Key:
[1] = target: Serine/threonine-protein kinase D2 (Homo sapiens) (UniProt Q9BZL6); assay: Binding affinity to wild-type human partial length PRKD2 (A519 to E838 residues) expressed in bacterial expression system assessed as remaining unbound target protein level at 1000 nM by Kinomescan method relative to control
[2] = target: Serine/threonine-protein kinase SIK1 (Homo sapiens) (UniProt P57059); assay: Binding affinity to wild-type human partial length SIK (M1 to Y304 residues) expressed in bacterial expression system assessed as remaining unbound target protein level at 1000 nM by Kinomescan method relative to control
MV4-11 = assay: Induction of apoptosis in human MV4-11 cells assessed as decrease in c-MYC level after 2 hrs by immunoblotting analysis; type: functional, cell-based
[3] = MRT (0 to infinity) in mouse at 3 mg/kg, iv by LC-MS/MS analysis; type: ADME, organism-based; details: in vivo
[4] = target: Serine/threonine-protein kinase pim-1 (Homo sapiens) (UniProt P11309); assay: Binding affinity to wild-type human partial length PIM1 (A15 to K313 residues) expressed in bacterial expression system assessed as remaining unbound target protein level at 1000 nM by Kinomescan method relative to control
HL-60 = assay: Antiproliferative activity against human HL60 cells after 72 hrs by Celltiter-Glo assay; type: functional; details: HL-60, 72 h
In short: (§1)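 Cells seeded at 3000/well in 96-well plates, exposed to serially diluted compound for 72 h at 37 °C, 5% CO2. Viability read by CellTiter-Glo luminescence and normalized to DMSO control. GI50 derived from curve fit, mean of three independent measurements. Culture media: DMEM/10% FBS for adherent lines; IMDM for MV4-11 and MEC-1/2; RPMI 1640 for suspension lines and CHL.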

[5] = target: Serine/threonine-protein kinase RIO2 (Homo sapiens) (UniProt Q9BVS4); assay: Binding affinity to wild-type human partial length RIOK2 (M1 to D313 residues) expressed in mammalian expression system assessed as remaining unbound target protein level at 1000 nM by Kinomescan method relative to control
[6] = target: Mast/stem cell growth factor receptor Kit (Homo sapiens) (UniProt P10721); assay: Binding affinity to wild-type human partial length autoinhibited KIT (Y545 to D952 residues) expressed in mammalian expression system assessed as remaining unbound target protein level at 1000 nM by Kinomescan method relative to control
[7] = target: Cyclin-dependent kinase 2 (Homo sapiens) (UniProt P24941); assay: Binding affinity to wild-type human full length CDK2 (M1 to L298 residues) expressed in bacterial expression system assessed as remaining unbound target protein level at 1000 nM by Kinomescan method relative to control
In short: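 Single-point competition binding screen across a panel of 468 kinases and mutants, with the inhibitor at 1 μM. Binding is read out as percent of a DMSO control, and targets below 1 percent control were classed as strong binders.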

GISTT1 = assay: Antiproliferative activity against human GISTT1 cells after 72 hrs by Celltiter-Glo assay; type: functional; details: GISTT1, 72 h; in short: as §1
[8] = target: Serine/threonine-protein kinase Nek10 (Homo sapiens) (UniProt Q6ZWH5); assay: Binding affinity to wild-type human partial length NEK10 (L488 to R809 residues) expressed in mammalian expression system assessed as remaining unbound target protein level at 1000 nM by Kinomescan method relative to control
[9] = target: Serine/threonine-protein kinase 35 (Homo sapiens) (UniProt Q8TDR2); assay: Binding affinity to wild-type human partial length STK35 (G182 to A534 residues) expressed in bacterial expression system assessed as remaining unbound target protein level at 1000 nM by Kinomescan method relative to control
[10] = target: Mitogen-activated protein kinase kinase kinase 14 (Homo sapiens) (UniProt Q99558); assay: Binding affinity to wild-type human partial length NIK (L318 to P947 residues) expressed in mammalian expression system assessed as remaining unbound target protein level at 1000 nM by Kinomescan method relative to control
[11] = target: Protein kinase C eta type (Homo sapiens) (UniProt P24723); assay: Binding affinity to wild-type human partial length PRKCH (S324 to P683 residues) expressed in bacterial expression system assessed as remaining unbound target protein level at 1000 nM by Kinomescan method relative to control
[12] = target: Homeodomain-interacting protein kinase 4 (Homo sapiens) (UniProt Q8NE63); assay: Binding affinity to wild-type human partial length HIPK4 (M1 to V384 residues) expressed in bacterial expression system assessed as remaining unbound target protein level at 1000 nM by Kinomescan method relative to control
In short: (§2)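 KINOMEscan binding panel of 468 kinases/mutants. Inhibitor was tested at a single concentration of 1 μM. Binding is reported as percent of control, defined relative to a DMSO control.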

[13] = target: Receptor-interacting serine/threonine-protein kinase 1 (Homo sapiens) (UniProt Q13546); assay: Binding affinity to wild-type human partial length RIPK1 (M1 to K305 residues) expressed in bacterial expression system assessed as remaining unbound target protein level at 1000 nM by Kinomescan method relative to control
[14] = target: Receptor tyrosine-protein kinase erbB-3 (Homo sapiens) (UniProt P21860); assay: Binding affinity to wild-type human partial length ERBB3 (G684 to A987 residues) expressed in mammalian expression system assessed as remaining unbound target protein level at 1000 nM by Kinomescan method relative to control; in short: as §2
[15] = tested on: Serine/threonine-protein kinase B-raf (Homo sapiens), P15056 [V600E]; assay: Binding affinity to human partial length BRAF V600E mutant (S429 to E741 residues) expressed in mammalian expression system assessed as remaining unbound target protein level at 1000 nM by Kinomescan method relative to control
In short: (§3)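 KINOMEscan competition-binding profiling across the panel of 468 kinases and mutants, with inhibitor tested at 1 μM. Binding is expressed as percent of control, with DMSO as the reference control.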

[16] = target: Cyclin-dependent kinase-like 2 (Homo sapiens) (UniProt Q92772); assay: Binding affinity to wild-type human partial length CDKL2 (M1 to D327 residues) expressed in bacterial expression system assessed as remaining unbound target protein level at 1000 nM by Kinomescan method relative to control
In short: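 KINOMEscan competition binding profile across a panel of 468 kinases and mutants, with the inhibitor tested at a single concentration of 1 μM. Binding is reported as percent of control, meaning signal relative to a DMSO control.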

[17] = tested on: Tyrosine-protein kinase ABL1 (Homo sapiens), P00519 [E255K]; assay: Binding affinity to human phosphorylated ABL1 E255K mutant (S229 to K512 residues) expressed in mammalian expression system assessed as remaining unbound target protein level at 1000 nM by Kinomescan method relative to control; in short: as §3
[18] = target: Dual specificity testis-specific protein kinase 1 (Homo sapiens) (UniProt Q15569); assay: Binding affinity to wild-type human full length TESK1 (R37 to S626 residues) expressed in bacterial expression system assessed as remaining unbound target protein level at 1000 nM by Kinomescan method relative to control
In short: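 Profiled in a KINOMEscan binding panel with the inhibitor at a single concentration of 1 μM. Binding to each kinase was read out as percent of control, relative to a DMSO control. Strong binders were defined as those with a percent control value below 1.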

In the case of `COCCN[C@H]1CC[C@H](Nc2cc(-c3csc(NCC4(C#N)CCOCC4)n3)c(Cl)cn2)CC1`, the Activity [1] is reported as 70%, the Activity [2] is reported as 93% and the Activity (MV4-11) is reported as “Dose-dependent effect”. For the same compound, the MRT inf [3] was 1.58 h, the Activity [4] was 55% and the GI50 (HL-60) was 56 nM. The Activity [5] was 80%, the Activity [6] was 94% and the Activity [7] was 100%. It also gave a GI50 (GISTT1) of 2.1 nM, an Activity [8] of 87% and an Activity [9] of 100%. The Activity [10] was 100%, the Activity [11] was 98% and the Activity [12] was 9.9%. The Activity [13] was 79%, the Activity [14] was 93% and the Activity [15] was 91%. For the same compound, the Activity [16] was 63%, the Activity [17] was 72% and the Activity [18] was 92%.
